Where “and” joins values, the source holds several entries; their conditions need not be identical. Equal entries are not always repeated.
System: HEK-293T
Experiment: Multiplex assay against HEK293T
Type: toxicity, cell-based
Settings: human, number of replicates 2
Procedure, shortened: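 Four dyes were applied at seeding to live cells: Hoechst33342, BioTracker Green Microtubule Cytoskeleton Dye, MitoTracker Red and Annexin V Alexa Fluor 680. Imaging after compound addition used a CQ1 microscope at 37°C and 5% CO2. CellPathfinder machine-learning gating then sorted cells into Hoechst high-intensity objects or normal cells, normal cells into healthy, pyknosed or fragmented nuclei, and pyknosed cells into mitotic or apoptotic, with tubulin, mitochondrial-mass and membrane-permeability phenotypes given as per cents of healthy-nucleus cells.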

[1] = 12 h, 1 µM, compound concentration 1 uM
[2] = 12 h, 10 µM, compound concentration 10 uM
[3] = 24 h, 1 µM, compound concentration 1 uM
[4] = 24 h, 10 µM, compound concentration 10 uM
[5] = 48 h, 1 µM, compound concentration 1 uM
[6] = 48 h, 10 µM, compound concentration 10 uM

## CN[C@@H]1CC[C@@H](c2ccc(Cl)c(Cl)c2)c2ccccc21.Cl
[1]
  Population Apoptotic (%): 46% and 42%
  Population Fragmented Nuclei (%): 2% and 3%
  Population Healthy Nuclei (%): 84%
  Population Hoechst High Intensity Objects (%): 8% and 7%
  Population Membrane Permeable-Phenotype (%): 3%
  Population Mitochondria Different-Phenotype (%): 21% and 16%
  Population Mitotic Cells (%): 53% and 57%
  Population Normal (%): 91% and 92%
  Population Pyknosed Nuclei (%): 12% and 11%
  Population Tubulin-Different-Phenotype (%): 68% and 66%
[2]
  Population Apoptotic (%): 57% and 46%
  Population Fragmented Nuclei (%): 3% and 1%
  Population Healthy Nuclei (%): 81% and 80%
  Population Hoechst High Intensity Objects (%): 6%
  Population Membrane Permeable-Phenotype (%): 1% and 3%
  Population Mitochondria Different-Phenotype (%): 48% and 54%
  Population Mitotic Cells (%): 42% and 53%
  Population Normal (%): 93%
  Population Pyknosed Nuclei (%): 15% and 17%
  Population Tubulin-Different-Phenotype (%): 96%
[3]
  Population Apoptotic (%): 41% and 38%
  Population Fragmented Nuclei (%): 3% and 4%
  Population Healthy Nuclei (%): 88%
  Population Hoechst High Intensity Objects (%): 8%
  Population Membrane Permeable-Phenotype (%): 3% and 2%
  Population Mitochondria Different-Phenotype (%): 10%
  Population Mitotic Cells (%): 58% and 61%
  Population Normal (%): 91%
  Population Pyknosed Nuclei (%): 8% and 7%
  Population Tubulin-Different-Phenotype (%): 42% and 45%
[4]
  Population Apoptotic (%): 66% and 59%
  Population Fragmented Nuclei (%): 4% and 2%
  Population Healthy Nuclei (%): 78% and 81%
  Population Hoechst High Intensity Objects (%): 7% and 11%
  Population Membrane Permeable-Phenotype (%): 2%
  Population Mitochondria Different-Phenotype (%): 63% and 59%
  Population Mitotic Cells (%): 33% and 40%
  Population Normal (%): 92% and 88%
  Population Pyknosed Nuclei (%): 16% and 15%
  Population Tubulin-Different-Phenotype (%): 94%
[5]
  Population Apoptotic (%): 14% and 15%
  Population Fragmented Nuclei (%): 11% and 10%
  Population Healthy Nuclei (%): 84% and 86%
  Population Hoechst High Intensity Objects (%): 10% and 9%
  Population Membrane Permeable-Phenotype (%): 4%
  Population Mitochondria Different-Phenotype (%): 1%
  Population Mitotic Cells (%): 85% and 84%
  Population Normal (%): 89% and 90%
  Population Pyknosed Nuclei (%): 3%
  Population Tubulin-Different-Phenotype (%): 18% and 23%
[6]
  Population Apoptotic (%): 58% and 75%
  Population Fragmented Nuclei (%): 5%
  Population Healthy Nuclei (%): 84% and 83%
  Population Hoechst High Intensity Objects (%): 8% and 13%
  Population Membrane Permeable-Phenotype (%): 2% and 3%
  Population Mitochondria Different-Phenotype (%): 29% and 34%
  Population Mitotic Cells (%): 41% and 24%
  Population Normal (%): 91% and 86%
  Population Pyknosed Nuclei (%): 9% and 11%
  Population Tubulin-Different-Phenotype (%): 76% and 87%

## Cc1onc(-c2ccccc2Cl)c1C(=O)N(C)c1ccc(Cl)cc1
[1]
  Population Apoptotic (%): 39% and 47%
  Population Fragmented Nuclei (%): 2% and 5%
  Population Healthy Nuclei (%): 80% and 83%
  Population Hoechst High Intensity Objects (%): 6%
  Population Membrane Permeable-Phenotype (%): 2% and 1%
  Population Mitochondria Different-Phenotype (%): 18% and 15%
  Population Mitotic Cells (%): 60% and 52%
  Population Normal (%): 93%
  Population Pyknosed Nuclei (%): 16% and 11%
  Population Tubulin-Different-Phenotype (%): 47% and 44%
  Total Cell Count: 587 and 613
[2]
  Population Apoptotic (%): 50%
  Population Fragmented Nuclei (%): 3%
  Population Healthy Nuclei (%): 81% and 84%
  Population Hoechst High Intensity Objects (%): 5% and 7%
  Population Membrane Permeable-Phenotype (%): 4% and 1%
  Population Mitochondria Different-Phenotype (%): 26% and 20%
  Population Mitotic Cells (%): 50% and 49%
  Population Normal (%): 94% and 92%
  Population Pyknosed Nuclei (%): 15% and 11%
  Population Tubulin-Different-Phenotype (%): 77% and 55%
  Total Cell Count: 575 and 625
[3]
  Population Apoptotic (%): 44% and 42%
  Population Fragmented Nuclei (%): 7%
  Population Healthy Nuclei (%): 83% and 86%
  Population Hoechst High Intensity Objects (%): 6% and 8%
  Population Membrane Permeable-Phenotype (%): 2%
  Population Mitochondria Different-Phenotype (%): 4% and 5%
  Population Mitotic Cells (%): 55% and 57%
  Population Normal (%): 93% and 91%
  Population Pyknosed Nuclei (%): 9% and 6%
  Population Tubulin-Different-Phenotype (%): 22%
  Total Cell Count: 896 and 976
[4]
  Population Apoptotic (%): 36% and 23%
  Population Fragmented Nuclei (%): 5% and 6%
  Population Healthy Nuclei (%): 84% and 85%
  Population Hoechst High Intensity Objects (%): 5% and 8%
  Population Membrane Permeable-Phenotype (%): 4%
  Population Mitochondria Different-Phenotype (%): 14% and 5%
  Population Mitotic Cells (%): 63% and 76%
  Population Normal (%): 94% and 91%
  Population Pyknosed Nuclei (%): 9% and 7%
  Population Tubulin-Different-Phenotype (%): 51% and 30%
  Total Cell Count: 757 and 965
[5]
  Population Apoptotic (%): 12% and 17%
  Population Fragmented Nuclei (%): 11% and 9%
  Population Healthy Nuclei (%): 84% and 87%
  Population Hoechst High Intensity Objects (%): 8%
  Population Membrane Permeable-Phenotype (%): 4%
  Population Mitochondria Different-Phenotype (%): 1% and 0%
  Population Mitotic Cells (%): 87% and 82%
  Population Normal (%): 91%
  Population Pyknosed Nuclei (%): 3% and 2%
  Population Tubulin-Different-Phenotype (%): 8% and 11%
  Total Cell Count: 2361 and 2103
[6]
  Population Apoptotic (%): 25% and 17%
  Population Fragmented Nuclei (%): 11% and 14%
  Population Healthy Nuclei (%): 84% and 82%
  Population Hoechst High Intensity Objects (%): 8%
  Population Membrane Permeable-Phenotype (%): 6%
  Population Mitochondria Different-Phenotype (%): 2% and 0%
  Population Mitotic Cells (%): 75% and 82%
  Population Normal (%): 91%
  Population Pyknosed Nuclei (%): 4% and 2%
  Population Tubulin-Different-Phenotype (%): 33% and 16%
  Total Cell Count: 1552 and 2354
